Data reported in ChEMBL document CHEMBL2331438, “An efficient domino reaction in ionic liquid: synthesis and biological evaluation of some pyrano- and thiopyrano-fused heterocycles” (2013).
≈ marks a conversion by molar mass, not a printed value.

Experiments:
[1] = Antioxidant activity assessed as ascorbic acid equivalent ferric ion reducing activity per 100 gram at 200 ug/ml by FRAP assay; type: functional
[2] = test system: Mycobacterium tuberculosis; assay: Antimycobacterial activity against Mycobacterium tuberculosis H37Rv at 250 ug/ml; type: functional
Summary of the method: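 M. tuberculosis H37Rv tested on L.J. (Löwenstein–Jensen) medium.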

Candida albicans = assay: Antifungal activity against Candida albicans MTCC 227 after 48 hrs by broth microdilution method; type: functional; details: MTCC 227, 48 h
Aspergillus fumigatus = assay: Antifungal activity against Aspergillus fumigatus MTCC 3008 after 48 hrs by broth microdilution method; type: functional; details: MTCC 3008, 48 h
Vibrio cholerae = assay: Antibacterial activity against Vibrio cholerae MTCC 3906 after 24 hrs by broth microdilution method; type: functional; details: MTCC 3906, 24 h
Salmonella typhi = assay: Antibacterial activity against Salmonella typhi MTCC 98 after 24 hrs by broth microdilution method; type: functional, Salmonella enterica subsp. enterica serovar Typhi; details: Salmonella enterica, MTCC 98, 24 h
Escherichia coli = assay: Antibacterial activity against Escherichia coli MTCC 443 after 24 hrs by broth microdilution method; type: functional; details: MTCC 443, 24 h
Streptococcus pneumoniae = assay: Antibacterial activity against Streptococcus pneumoniae MTCC 1936 after 24 hrs by broth microdilution method; type: functional; details: MTCC 1936, 24 h
Clostridium tetani = assay: Antibacterial activity against Clostridium tetani MTCC 449 after 24 hrs by broth microdilution method; type: functional; details: MTCC 449, 24 h
Bacillus subtilis = assay: Antibacterial activity against Bacillus subtilis MTCC 441 after 24 hrs by broth microdilution method; type: functional; details: MTCC 441, 24 h

| Compound | Activity [1] [mmol] | inhibition at 250 µg/mL [2] [%] | MIC (Candida albicans) [µg/mL] | MIC (Aspergillus fumigatus) [µg/mL] | MIC (Vibrio cholerae) [µg/mL] | MIC (Salmonella typhi) [µg/mL] | MIC (Escherichia coli) [µg/mL] | MIC (Streptococcus pneumoniae) [µg/mL] | MIC (Clostridium tetani) [µg/mL] | MIC (Bacillus subtilis) [µg/mL] |
| --- | --- | --- | --- | --- | --- | --- | --- | --- | --- | --- |
| Cc1nn(-c2ccccc2Cl)c2c1[C@@H]1c3cc4ccccc4nc3SC[C@@H]1CO2 | 90.9 | 52 | 1000 (≈ 2380 µM) | > 1000 | 250 (≈ 595 µM) | 250 (≈ 595 µM) | 250 (≈ 595 µM) | 100 (≈ 238 µM) | 250 (≈ 595 µM) | 125 (≈ 298 µM) |
| Cc1nn(-c2ccc([N+](=O)[O-])cc2)c2c1[C@@H]1c3cc4cccc(C)c4nc3SC[C@@H]1CO2 | 49.8 | 20 | > 1000 | > 1000 | 250 (≈ 562 µM) | 62.5 (≈ 141 µM) | 100 (≈ 225 µM) | 200 (≈ 450 µM) | 200 (≈ 450 µM) | 250 (≈ 562 µM) |
| Cc1nn(-c2ccccc2)c2c1[C@@H]1c3c(ccc4c(C)cc(=O)oc34)OC[C@@H]1C(C)(C)O2 | 146 | 65 | 1000 (≈ 2330 µM) | 200 (≈ 467 µM) | 250 (≈ 583 µM) | 250 (≈ 583 µM) | 250 (≈ 583 µM) | 200 (≈ 467 µM) | 500 (≈ 1170 µM) | 200 (≈ 467 µM) |
| Cc1nn(-c2ccc([N+](=O)[O-])cc2)c2c1[C@@H]1c3c(ccc4c(C)cc(=O)oc34)OC[C@@H]1CO2 | 163 | 79 | 1000 (≈ 2250 µM) | 250 (≈ 561 µM) | 250 (≈ 561 µM) | 200 (≈ 449 µM) | 125 (≈ 281 µM) | 250 (≈ 561 µM) | 250 (≈ 561 µM) | 200 (≈ 449 µM) |
| Cc1nn(-c2ccccc2)c2c1[C@@H]1c3cc4cccc(C)c4nc3SC[C@@H]1C(C)(C)O2 (single isomer, unassigned) | 83.5 | 49 | > 1000 | 1000 (≈ 2340 µM) | 125 (≈ 292 µM) | 100 (≈ 234 µM) | 200 (≈ 468 µM) | 100 (≈ 234 µM) | 100 (≈ 234 µM) | 250 (≈ 585 µM) |
| Cc1nn(-c2ccccc2Cl)c2c1[C@@H]1c3c(ccc4c(C)cc(=O)oc34)OC[C@@H]1CO2 | 200 | 30 | 1000 (≈ 2300 µM) | > 1000 | 250 (≈ 575 µM) | 100 (≈ 230 µM) | 125 (≈ 287 µM) | 100 (≈ 230 µM) | 200 (≈ 460 µM) | 62.5 (≈ 144 µM) |
| Cc1nn(-c2cc(Cl)ccc2Cl)c2c1[C@@H]1c3c(ccc4c(C)cc(=O)oc34)OC[C@@H]1CO2 | 184 | 28 | 250 (≈ 533 µM) | > 1000 | 100 (≈ 213 µM) | 250 (≈ 533 µM) | 125 (≈ 266 µM) | 200 (≈ 426 µM) | 250 (≈ 533 µM) | 200 (≈ 426 µM) |
| Cc1nn(-c2cccc(Cl)c2)c2c1[C@@H]1c3c(ccc4c(C)cc(=O)oc34)OC[C@@H]1CO2 | 158 | 19 | 1000 (≈ 2300 µM) | 250 (≈ 575 µM) | 250 (≈ 575 µM) | 200 (≈ 460 µM) | 100 (≈ 230 µM) | 62.5 (≈ 144 µM) | 62.5 (≈ 144 µM) | 200 (≈ 460 µM) |
| Cc1nn(-c2ccccc2)c2c1[C@@H]1c3cc4cccc(C)c4nc3SC[C@@H]1CO2 | 160 | 38 | 1000 (≈ 2500 µM) | 250 (≈ 626 µM) | 250 (≈ 626 µM) | 200 (≈ 501 µM) | 250 (≈ 626 µM) | 250 (≈ 626 µM) | 200 (≈ 501 µM) | 100 (≈ 250 µM) |
| Cc1nn(-c2cccc(Cl)c2)c2c1[C@@H]1c3cc4cccc(C)c4nc3SC[C@@H]1C(C)(C)O2 (single isomer, unassigned) | 18.2 | 91 | 500 (≈ 1080 µM) | 500 (≈ 1080 µM) | 100 (≈ 216 µM) | 250 (≈ 541 µM) | 150 (≈ 325 µM) | 100 (≈ 216 µM) | 1000 (≈ 2160 µM) | 200 (≈ 433 µM) |
| Cc1nn(-c2ccccc2Cl)c2c1[C@@H]1c3cc4cccc(C)c4nc3SC[C@@H]1C(C)(C)O2 (single isomer, unassigned) | 115 | 50 | 250 (≈ 541 µM) | 500 (≈ 1080 µM) | 200 (≈ 433 µM) | 100 (≈ 216 µM) | 200 (≈ 433 µM) | 250 (≈ 541 µM) | 100 (≈ 216 µM) | 250 (≈ 541 µM) |
